Results taken from ChEMBL document CHEMBL3232716, “Tailoring cytotoxicity of antimicrobial peptidomimetics with high activity against multidrug-resistant Escherichia coli” (J Med Chem, 2014).
pIC50: −log10 of the molar value. ≈ marks a conversion by molar mass, not a printed value. Square brackets hold non-standard residues; d marks the D form. Peptide text beside a SMILES is read from it. hArg = N=C(N)NCCCC[C@H](N)C(=O)O; Nspe = C[C@H](NCC(=O)O)c1ccccc1; Nphe = O=C(O)CNCc1ccccc1

Assays:
Staphylococcus aureus = test: Antibacterial activity against methicillin-resistant Staphylococcus aureus ATCC 33591 after 18 hrs by microdilution broth method; type: functional; settings: ATCC 33591, 18 h
Method in brief: (§1)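 CLSI broth microdilution. […] Incubated 35 °C in ambient air for 18 h. MIC taken as the lowest concentration with no visible growth versus the compound-free control. Reported as median and range of three independent biological replicates run on separate days.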

Escherichia coli [1] = test: Antibacterial activity against extended-spectrum beta-lactamase producing multidrug-resistant and colistin-susceptible Escherichia coli CTX-M-15 clinical isolate Aar 11 after 18 hrs by microdilution broth method; type: functional; settings: CTX-M-15, 18 h
Enterococcus faecium = test: Antibacterial activity against vancomycin-resistant Enterococcus faecium ATCC 700221 after 18 hrs by microdilution broth method; settings: ATCC 700221, 18 h
HUVEC = test: Cytotoxicity against HUVEC after 1 hr by MTS/PMS assay; type: cell-based; settings: Homo sapiens
Method in brief: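 HUVEC seeded at 15 000 cells/well on collagen-coated wells (0.6 μg/cm2), passage 4–10, grown to ~90% confluence over 21–25 h. Cells exposed to compound (0–2000 μM) in F-12K medium for 1 h at 37 °C. MTS 240 μg/mL with PMS 9.6 μg/mL in HBSS for 1.5–4 h, then A492. Viability referenced to 0.2% SDS and untreated cells; IC50 reported.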

Escherichia coli [2] = test: Antibacterial activity against NDM-1 producing Escherichia coli clinical isolate 74859898 after 18 hrs by microdilution broth method; type: functional; settings: clinical isolate 74859898, 18 h
HeLa = test: Cytotoxicity against human HeLa cells after 1 hr by MTS/PMS assay; type: cell-based
Method in brief: (§2)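 Monolayers (passage 4–10) grown ~21–25 h to ~90% confluence. Seeding per well: HeLa 8000, HepG2 23 000, NIH 3T3 22 000, IEC-6 16 000, Caco-2 25 000. Cells washed with HBSS/10 mM Hepes pH 7.4 and exposed 1 h at 37 °C, 50 rpm, to compound 0–2000 μM in culture medium. MTS 240 μg/mL/PMS 2.4 μg/mL for 1.5–4 h, A492. Viability referenced to SDS and untreated controls; IC50 from one biological replicate in triplicate.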

[3] = Binding affinity to cholesterol containing synthetic POPC/POPG liposomal membrane at 20 uM by circular dichroism analysis; type: physicochemical; settings: artificial membrane
Method in brief: (§3)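 CD spectra recorded with 20 μM test compound and 2 mM liposomes in 10 mM Tris buffer, pH 7.5. Liposomes were roughly 100 nm: POPC/POPG 7:3 (bacterial model) or POPC/POPG/cholesterol 5:3:2 (mammalian model). Lipid concentration was standardized by enzymatic phospholipid colorimetric assay.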

Acinetobacter baumannii = test: Antibacterial activity against multidrug-resistant Acinetobacter baumannii clinical isolate E2-1228625 after 18 hrs by microdilution broth method; type: functional; settings: clinical isolate E2-1228625, 18 h
[4] = Cytotoxicity against mouse NIH/3T3 cells after 1 hr by MTS/PMS assay; type: cell-based; settings: NIH3T3, 1 h; method in brief: as §2
[5] = Binding affinity to synthetic POPC/POPG liposomal membrane at 20 uM by circular dichroism analysis; type: physicochemical; settings: artificial membrane; method in brief: as §3
[6] = Cytotoxicity against rat IEC-6 cells after 1 hr by MTS/PMS assay; type: cell-based; settings: IEC-6, 1 h; method in brief: as §2
HepG2 = test: Cytotoxicity against human HepG2 cells after 1 hr by MTS/PMS assay; type: cell-based; settings: HepG2, 1 h; method in brief: as §2
Caco-2 = test: Cytotoxicity against human Caco2 cells after 1 hr by MTS/PMS assay; type: cell-based; settings: Caco-2, 1 h; method in brief: as §2
Escherichia coli [7] = test: Antibacterial activity against Escherichia coli ATCC 25922 after 18 hrs by microdilution broth method; type: functional; settings: ATCC 25922, 18 h; method in brief: as §1

Row | SMILES | MIC (Staphylococcus aureus) [µM] | MIC (Escherichia coli [1]) [µM] | MIC (Enterococcus faecium) [µM] | pIC50 (HUVEC) | MIC (Escherichia coli [2]) [µM] | pIC50 (HeLa) | Activity [3] | MIC (Acinetobacter baumannii) [µM] | pIC50 [4] | Activity [5] | pIC50 [6] | pIC50 (HepG2) | pIC50 (Caco-2) | MIC (Escherichia coli [7]) [µM]
1 | CC(=O)N[C@@H](CCCCNC(=N)N)C(=O)N(CCC(=O)N[C@@H](CCCCN)C(=O)N(CCC(=O)N[C@@H](CCCCNC(=N)N)C(=O)N(CCC(=O)N[C@@H](CCCCN)C(=O)N(CCC(=O)N[C@@H](CCCCNC(=N)N)C(=O)N(CCC(N)=O)Cc1ccccc1)Cc1ccccc1)Cc1ccccc1)Cc1ccccc1)Cc1ccccc1 | 64 (≈ 104 µg/mL) | 16 (≈ 26.1 µg/mL) | 128 (≈ 209 µg/mL) | < 3.00 | 8 (≈ 13.1 µg/mL) | 3.29 | Not Active | 128 (≈ 209 µg/mL) | 3.13 | Not Active | < 3.00 | 3.03 | < 3.00 | 8 (≈ 13.1 µg/mL)
2 | CC(=O)N[C@@H](CCCCN)C(=O)N(CCC(=O)N[C@@H](CCCCNC(=N)N)C(=O)N(CCC(=O)N[C@@H](CCCCN)C(=O)N(CCC(=O)N[C@@H](CCCCNC(=N)N)C(=O)N(CCC(=O)N[C@@H](CCCCN)C(=O)N(CCC(=O)N[C@@H](CCCCNC(=N)N)C(=O)N(CCC(N)=O)Cc1ccccc1)Cc1ccccc1)Cc1ccccc1)Cc1ccccc1)Cc1ccccc1)Cc1ccccc1 | 32 (≈ 61.5 µg/mL) | 1 (≈ 1.92 µg/mL) | 32 (≈ 61.5 µg/mL) | < 3.00 | 1 (≈ 1.92 µg/mL) | 3.64 | Not Active | 16 (≈ 30.7 µg/mL) | 3.44 | Not Active | 3.34 | 3.49 | < 3.00 | 1 (≈ 1.92 µg/mL)
3 | CC(=O)N[C@@H](CCCCNC(=N)N)C(=O)N(CCC(=O)N[C@@H](CCCCN)C(=O)N(CCC(=O)N[C@@H](CCCCNC(=N)N)C(=O)N(CCC(=O)N[C@@H](CCCCN)C(=O)N(CCC(=O)N[C@@H](CCCCNC(=N)N)C(=O)N(CCC(N)=O)[C@@H](C)c1ccccc1)[C@@H](C)c1ccccc1)[C@@H](C)c1ccccc1)[C@@H](C)c1ccccc1)[C@@H](C)c1ccccc1 | 16 (≈ 27.2 µg/mL) | 8 (≈ 13.6 µg/mL) | 64 (≈ 109 µg/mL) |  | 8 (≈ 13.6 µg/mL) | 3.87 | Not Active | 64 (≈ 109 µg/mL) | 3.63 | Not Active | 3.73 | 3.73 | < 3.00 | 8 (≈ 13.6 µg/mL)
4 | CC(=O)N[C@@H](CCCCN)C(=O)N(CCC(=O)N[C@@H](CCCCNC(=N)N)C(=O)N(CCC(=O)N[C@@H](CCCCN)C(=O)N(CCC(=O)N[C@@H](CCCCNC(=N)N)C(=O)N(CCC(=O)N[C@@H](CCCCN)C(=O)N(CCC(=O)N[C@@H](CCCCNC(=N)N)C(=O)N(CCC(N)=O)[C@@H](C)c1ccccc1)[C@@H](C)c1ccccc1)[C@@H](C)c1ccccc1)[C@@H](C)c1ccccc1)[C@@H](C)c1ccccc1)[C@@H](C)c1ccccc1 | 16 (≈ 32.1 µg/mL) | 4 (≈ 8.02 µg/mL) | 16 (≈ 32.1 µg/mL) | 3.30 | 2 (≈ 4.01 µg/mL) | 4.41 | Not Active | 8 (≈ 16 µg/mL) | 3.87 | Not Active | 3.83 | 4.00 | 3.48 | 2 (≈ 4.01 µg/mL)
5 | CC(=O)N[C@@H](CCCCN)C(=O)N(CCC(=O)N[C@@H](CCCCNC(=N)N)C(=O)N(CCC(=O)N[C@@H](CCCCN)C(=O)N(CCC(=O)N[C@@H](CCCCNC(=N)N)C(=O)N(CCC(=O)N[C@@H](CCCCN)C(=O)N(CCC(=O)N[C@@H](CCCCNC(=N)N)C(=O)N(CCC(=O)N[C@@H](CCCCN)C(=O)N(CCC(N)=O)[C@@H](C)c1ccccc1)[C@@H](C)c1ccccc1)[C@@H](C)c1ccccc1)[C@@H](C)c1ccccc1)[C@@H](C)c1ccccc1)[C@@H](C)c1ccccc1)[C@@H](C)c1ccccc1 | 8 (≈ 18.5 µg/mL) | 2 (≈ 4.62 µg/mL) | 4 (≈ 9.24 µg/mL) | 3.63 | 2 (≈ 4.62 µg/mL) | 4.59 | Not Active | 2 (≈ 4.62 µg/mL) | 4.05 | Not Active | 4.10 | 4.32 | 3.71 | 2 (≈ 4.62 µg/mL)
6 | CC(=O)N[C@@H](CCCCN)C(=O)N(CC(=O)N[C@@H](CCCCNC(=N)N)C(=O)N(CC(=O)N[C@@H](CCCCN)C(=O)N(CC(=O)N[C@@H](CCCCNC(=N)N)C(=O)N(CC(=O)N[C@@H](CCCCN)C(=O)N(CC(=O)N[C@@H](CCCCNC(=N)N)C(=O)N(CC(=O)N[C@@H](CCCCN)C(=O)N(CC(N)=O)Cc1ccccc1)Cc1ccccc1)Cc1ccccc1)Cc1ccccc1)Cc1ccccc1)Cc1ccccc1)Cc1ccccc1 (Ac-K[Nphe][hArg][Nphe]K[Nphe][hArg][Nphe]K[Nphe][hArg][Nphe]K[Nphe]-NH2) | 32 (≈ 67.6 µg/mL) | 1 (≈ 2.11 µg/mL) | 8 (≈ 16.9 µg/mL) | 3.38 | 1 (≈ 2.11 µg/mL) | 4.00 | Not Active | 4 (≈ 8.45 µg/mL) | 3.60 | Not Active | 3.50 | 3.42 | < 3.00 | 1 (≈ 2.11 µg/mL)
7 | CC(=O)N[C@@H](CCCCN)C(=O)N(CC(=O)N[C@@H](CCCCNC(=N)N)C(=O)N(CC(=O)N[C@@H](CCCCN)C(=O)N(CC(=O)N[C@@H](CCCCNC(=N)N)C(=O)N(CC(=O)N[C@@H](CCCCN)C(=O)N(CC(=O)N[C@@H](CCCCNC(=N)N)C(=O)N(CC(N)=O)[C@@H](C)c1ccccc1)[C@@H](C)c1ccccc1)[C@@H](C)c1ccccc1)[C@@H](C)c1ccccc1)[C@@H](C)c1ccccc1)[C@@H](C)c1ccccc1 (Ac-K[Nspe][hArg][Nspe]K[Nspe][hArg][Nspe]K[Nspe][hArg][Nspe]-NH2) | 16 (≈ 30.7 µg/mL) | 4 (≈ 7.69 µg/mL) | 2 (≈ 3.84 µg/mL) | 3.45 | 2 (≈ 3.84 µg/mL) | 4.28 | Not Active | 2 (≈ 3.84 µg/mL) | 3.92 | Not Active | 4.17 | 4.11 | 3.42 | 2 (≈ 3.84 µg/mL)
8 | CO/N=C(\C(=O)N[C@@H]1C(=O)N2C(C(=O)O)=C(COC(C)=O)CS[C@H]12)c1csc(N)n1 [CEFOTAXIME] | > 128 | > 128 | > 128 |  | > 128 |  |  | > 128 |  |  |  |  |  | < 0.125
9 | O=C(O)c1cn(C2CC2)c2cc(N3CCNCC3)c(F)cc2c1=O [CIPROFLOXACIN] | 0.25 (≈ 0.0828 µg/mL) |  |  |  |  |  |  |  |  |  |  |  |  | < 0.125
10 | CC[C@H](C)[C@H](NC(=O)CN)C(=O)NCC(=O)N[C@@H](C)C(=O)N[C@H](C(=O)N[C@@H](CC(C)C)C(=O)N[C@@H](CCCCN)C(=O)N[C@H](C(=O)N[C@@H](CC(C)C)C(=O)N[C@H](C(=O)N[C@H](C(=O)NCC(=O)N[C@@H](CC(C)C)C(=O)N1CCC[C@H]1C(=O)N[C@@H](C)C(=O)N[C@@H](CC(C)C)C(=O)N[C@H](C(=O)N[C@@H](CO)C(=O)N[C@@H](Cc1c[nH]c2ccccc12)C(=O)N[C@H](C(=O)N[C@@H](CCCCN)C(=O)N[C@@H](CCCNC(=N)N)C(=O)N[C@@H](CCCCN)C(=O)N[C@@H](CCCNC(=N)N)C(=O)N[C@@H](CCC(N)=O)C(=O)N[C@@H](CCC(N)=O)C(N)=O)[C@@H](C)CC)[C@@H](C)CC)[C@@H](C)O)[C@@H](C)O)C(C)C)C(C)C [MELITTIN] |  |  |  |  |  | 5.72 |  |  |  |  |  | 5.60 | 5.35 | 
11 | CN[C@H](CC(C)C)C(=O)N[C@H]1C(=O)N[C@@H](CC(N)=O)C(=O)N[C@H]2C(=O)N[C@H]3C(=O)N[C@H](C(=O)N[C@H](C(=O)O)c4cc(O)cc(O)c4-c4cc3ccc4O)[C@H](O)c3ccc(c(Cl)c3)Oc3cc2cc(c3O[C@@H]2O[C@H](CO)[C@@H](O)[C@H](O)[C@H]2O[C@H]2C[C@](C)(N)[C@H](O)[C@H](C)O2)Oc2ccc(cc2Cl)[C@H]1O [VANCOMYCIN] | 0.5 (≈ 0.725 µg/mL) | > 128 | 128 (≈ 186 µg/mL) |  | > 128 |  |  | > 128 |  |  |  |  |  | > 128
